# From the RNAGym collection of RNA variant scans (doi:10.1126/science.aae0568)
# This sample holds only a part of the variants without activity.
# B1: tRNA (parent)
# chain: GUUCCGUUGGCGUAAUGGUAACGCGUCUCCCUCCUAAGGAGAAGACUGCGGGUUCGAGUCCCGUACGGAACG
# Variants of: B1
# Experiment: yeast fitness relative to wild type (ratio to wild type); higher = fitter; tRNA-Arg(CCU), competitive growth, 37 C, YPD
# How it was run: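 Start and end populations of a pooled competition were compared by 100-nucleotide paired-end sequencing of gene amplicons. The Saccharomyces cerevisiae strains carried tRNA-Arg(CCU) gene variants at the native genomic locus, synthesised with a 3% per-site mutation rate at 69 sites, and competed in YPD at 37°C for 24 hours in six parallel replicates. Darwinian fitness relative to wild type was based on the change in genotype frequencies. Genotypes required ≥ 100 starting reads, and estimates < 0.5 were set to 0.5.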
row,Variant,yeast fitness
1,C62A G63A,0.578
2,C62A G63A A70C,0.54
3,C62A G63C,0.661
4,C62A G67A,0.817
5,C62A G67C,0.81
6,C62A G68A,0.797
7,C62A G68C,0.875
8,C62G,0.924
9,C62G A65C,0.6
10,C62G A65G,0.811
11,C62G A69C,0.617
12,C62G A70G,0.752
13,C62G A70U,0.637
14,C62G C66U,0.652
15,C62G G63C A65U,≤ 0.5
16,C62G G68A,0.56
17,C62G G68C,0.592
18,C62G G68U,0.707
19,C62U,0.994
20,C62U A65C,0.914
21,C62U A65G,0.886
22,C62U A69C,1.02
23,C62U A69G,0.918
24,C62U A70C,0.91
25,C62U G63A A70C,0.583

row,Variant,yeast fitness
1,C62U G67A,0.849
2,C62U G68C,0.812
3,G63A A65G,0.889
4,G63A A65G A69U,0.609
5,G63A A70G,0.804
6,G63A C66U,0.826
7,G63A G67U,0.686
8,G63A G68A,0.843
9,G63A G68C,0.883
10,G63A U64G,0.8
11,G63C A65C,0.638
12,G63C A65G,0.594
13,G63C A70C,0.744
14,G63C C66G,0.709
15,G63C C66U,0.666
16,G63C G67C,0.605
17,G63C G67U,0.677
18,G63C G68C,0.761
19,G63C G68U,0.568
20,G63U C66A A69U,≤ 0.5
21,U64A A65C G68A,0.526
22,U64A A65G G67U,0.709
23,U64A A65U,0.718
24,U64A A69G,0.719
25,U64A A70G,0.711

row,Variant,yeast fitness
1,U64A A70U,0.884
2,U64A G67A,0.84
3,U64C A65G,0.86
4,U64C A65U,0.928
5,U64C A69C A70U,0.757
6,U64C C66A,0.832
7,U64C G67A,0.802
8,U64C G67C,0.938
9,U64C G68U,1.01
10,U64G A65U,0.648
11,U64G A69C,0.616
12,U64G A69G,0.789
13,U64G A70C,0.755
14,U64G C66U,0.669
15,U64G G68A,0.678
16,A65C A69C,0.727
17,A65C A69G,0.939
18,A65C A69G A70U,0.519
19,A65C A69U,0.921
20,A65C A70G,1.06
21,A65C A70U,1.06
22,A65C G67A,0.692
23,A65G A70C,0.889
24,A65G C66G,0.897
25,A65G C66G A70G,≤ 0.5

row,Variant,yeast fitness
1,A65G G67A,1.03
2,A65G G68C,0.859
3,A65U A69C,0.845
4,A65U A69U,0.967
5,A65U A70C,0.823
6,A65U G67A,0.839
7,A65U G68C,0.625
8,A65U G68U,0.99
9,C66A A69U,0.693
10,C66A A70U,0.603
11,C66A G67A,0.557
12,C66A G68C,0.678
13,C66G A69C,0.782
14,C66G A69U,0.746
15,C66G A70U,0.724
16,C66G G68C,0.634
17,C66U A69C,0.743
18,C66U A69U,0.831
19,C66U A70G,0.973
20,C66U G67C,0.934
21,C66U G68A,0.871
22,G67A A69G,0.974
23,G67A A70C,0.901
24,G67A G68A,0.85
25,G67C A69U,0.896

row,Variant,yeast fitness
1,G67C A70U,0.904
2,G67U A69C,0.795
3,G67U A70U,0.933
4,G68A,0.963
5,G68A A69G,0.827
6,G68A A69U,0.791
7,G68A A70C,0.861
8,G68A A70U,1.21
9,G68C,0.968
10,G68C A69C,0.786
11,G68C A69G,0.945
12,G68C A69U,0.711
13,G68C A70C,0.837
14,G68U,1.02
15,G68U A69G,0.998
16,A69C A70C,0.982
17,A69C A70G,1.02
18,A69C A70U,1.05
19,A69G A70U,0.99
20,A69U A70C,1.04
21,A70C,1.04
22,A70G,0.999
23,A70U,1.02
